Reference: ChEMBL document CHEMBL3244071, “3-Phenyl-5-[2,2,2-trifluoro-1-hydroxy-1-(trifluoromethyl)ethyl]indole-2-carbonitrile, a potent inhibitor of prostaglandin synthetase and of platelet aggregation” (J Med Chem, 1979)

Experiments:
Platelet [1] = assay: Inhibition of ADP-induced platelet aggregation in human platelet-rich plasma after 5 mins; assay type: functional
Method in brief: (§1)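 Human PRP from centrifugation (180g, 15 min, room temperature); PPP from spinning PRP at 1000g for 2 min. 1 mL PRP stirred at 1000 rpm at 37 °C in a densitometer. Compounds added in physiological saline at various concentrations and incubated 5 min. Aggregation then triggered with ADP, epinephrine hydrochloride or human mammary-gland collagen. IC50 extrapolated from % inhibition vs log concentration.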

Platelet [2] = assay: Inhibition of collagen-induced platelet aggregation in human platelet-rich plasma after 5 mins; assay type: functional; method in brief: as §1
Rattus norvegicus [3] = assay: Inhibition of PGF2-alpha formation in po dosed rat serum after 1 hr by radioimmunoassay; assay type: functional
Method in brief: (§2)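 Male rats, about 200 g, five per group, dosed at various levels ip or orally by intubation. Killed 1 h later and serum prepared. Serum extracted with ethyl acetate, extract evaporated under nitrogen, then assayed by radioimmunoassay using rabbit antibodies raised to PGF2α.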

Rattus norvegicus [4] = assay: Inhibition of PGF2-alpha formation in ip dosed rat serum after 1 hr by radioimmunoassay; assay type: functional; method in brief: as §2
Mus musculus = assay: Inhibition of arachidonic acid-induced diarrhea in po dosed mouse treated for 1 hr prior to arachidonic acid-challenge measured after 30 mins; assay type: functional
Method in brief: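 Male mice, 18-20 g, given compound orally 1 h before arachidonic acid 4 mg/kg ip. Diarrhea scored 0-4 on paper towels by pellet softness and wet ring.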

Platelet [5] = assay: Inhibition of epinephrine hydrochloride-induced platelet aggregation in human platelet-rich plasma after 5 mins; assay type: functional; method in brief: as §1
Rattus norvegicus [6] = assay: Toxicity in po dosed rat assessed as gastric ulcer incidence after 4 hrs; assay type: organism-based, Stomach; details: in vivo
Method in brief: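 Male rats fasted 18 h with water ad libitum. Dosed orally 4 h before autopsy. Stomachs opened along the lesser curvature, everted, rinsed in saline and examined for focal petechiae.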

[7] = molecular target: prostaglandin G/H synthase 1 (Bos taurus) (UniProt O62664); assay: Inhibition of prostaglandin synthetase (bovine) using arachidonic acid as substrate preincubated for 10 mins followed by substrate addition
[8] = molecular target: prostaglandin G/H synthase 1 (Bos taurus) (UniProt O62664); assay: Ratio of indomethacin IC50 to compound IC50 for prostaglandin synthetase (bovine)
[9] = Toxicity in po dosed mouse; assay type: organism-based; details: in vivo
Method in brief: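 Acute oral (single-dose) administration to mice; the endpoint was the LD50 in mg/kg.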

Rattus norvegicus [10] = organism: Rattus norvegicus; assay: Toxicity in rat assessed as systemic antiinflammatory activity; assay type: organism-based; details: in vivo
[11] = Toxicity in po dosed mouse treated for 14 days; assay type: organism-based; details: in vivo
Rattus norvegicus [12] = organism: Rattus norvegicus; assay: Toxicity in rat assessed as systemic analgesic activity; assay type: organism-based; details: in vivo
[13] = Homo sapiens, Platelet, Plasma, 5 min, read-out: IC50

Compound | IC50 (Platelet [1]) | IC50 (Platelet [2]) | ED50 (Rattus norvegicus [3]) | ED50 (Rattus norvegicus [4]) | ED50 (Mus musculus) | IC50 (Platelet [5]; platelet) | ED50 (Rattus norvegicus [6]) | IC50 (Platelet [5]; [13]) | IC50 [7] | Ratio IC50 [8] | LD50 [9] | Activity (Rattus norvegicus [10]) | LD50 at 336 h [11] | Activity (Rattus norvegicus [12])
CC(=O)Oc1ccccc1C(=O)O [ASPIRIN] | 25 µM | 31 µM | 6.7 mg/kg | 10 mg/kg | 1.3 mg/kg | 18 µM | 49 mg/kg |  |  |  |  |  |  | 
COc1ccc2c(c1)c(CC(=O)O)c(C)n2C(=O)c1ccc(Cl)cc1 [INDOMETHACIN] | 0.1 µM | 2.8 µM | < 1 mg/kg | < 1 mg/kg | 0.8 mg/kg |  | 3 mg/kg | 3.2 µM |  |  |  |  |  | 
NC(=O)c1[nH]c2ccc(C(O)(C(F)(F)F)C(F)(F)F)cc2c1-c1ccccc1 |  |  |  |  |  |  |  |  | 7 µM |  |  |  |  | 
N#Cc1[nH]c2ccc(C(O)(C(F)(F)F)C(F)(F)F)cc2c1-c1ccccc1 | 7.3 µM | 4.2 µM | 28 mg/kg | 15 mg/kg | 5 mg/kg |  | > 250 mg/kg | 34 µM | 0.5 µM | 2 | > 1000 mg/kg | Non-toxic | > 1000 mg/kg | Non-toxic
